Experimental findings from EPA's CvTdb concentration-time database are described below.

Series [1] deals with Rat. Description: concentration in plasma after dosing. Conditions: dosed: Fluorotelomer alcohol 8+2, 12 mg/kg, oral, Male, Harlan Sprague Dawley.
For series [2], the system named is Rat. Description: concentration in liver after dosing. Particulars: 1 h; dosed: Fluorotelomer alcohol 8+2; 80 mg/kg; oral; Female; Harlan Sprague Dawley.
Series [3] deals with Rat. The series is described as follows: concentration in kidney after dosing. Particulars: 3 h; dosed: Fluorotelomer alcohol 8+2; 24 mg/kg; oral; Male; Harlan Sprague Dawley.
In series [4] the test system is Rat. The series is described as follows: concentration in liver after dosing. Conditions: 3 h; dosed: Fluorotelomer alcohol 8+2; 24 mg/kg; oral; Male; Harlan Sprague Dawley.
For series [5], the system named is Rat. The series is described as follows: concentration in kidney after dosing. Particulars: 3 h; dosed: Fluorotelomer alcohol 8+2; 24 mg/kg; oral; Male; Harlan Sprague Dawley. This is another data set of the same source.
Series [6] has as its system Rat. The series is described as follows: concentration in brain after dosing. Conditions: 0.5 h; dosed: Fluorotelomer alcohol 8+2; 24 mg/kg; oral; Male; Harlan Sprague Dawley.
Series [7] has as its system Rat. Description: concentration in plasma after dosing. Conditions: 1 h; dosed: Wyeth-14643; 5.0 mg/kg; oral; Male; Sprague-Dawley.
Series [8] relates to Rat. The series is described as follows: concentration in plasma after dosing. Conditions: 20 min; dosed: Di-n-butyl phthalate; 50 mg/kg; oral; Male; Sprague-Dawley.
For series [9], the system named is Rat. Description: concentration in plasma after dosing. Particulars: 6 h; dosed: Di-n-butyl phthalate; 100 mg/kg; oral; Male; Sprague-Dawley.
The test system of series [10] is Rat. The series is described as follows: concentration in plasma after dosing. Conditions: 24 h; dosed: Di-n-butyl phthalate; 100 mg/kg; oral; Male; Sprague-Dawley.
Series [11] has as its system Rat. Description: concentration in plasma after dosing. Particulars: 10 h; dosed: Di-n-butyl phthalate; 50 mg/kg; oral; Male; Sprague-Dawley.
For series [12], the system named is Rat. The series is described as follows: concentration in plasma after dosing. Conditions: 4 h; dosed: Di-n-butyl phthalate; 100 mg/kg; oral; Male; Sprague-Dawley.
Series [13] concerns Rat. The series is described as follows: concentration in plasma after dosing. Particulars: 5 h; dosed: Di-n-butyl phthalate; 20 mg/kg; iv; Male; Sprague-Dawley.
The subject of series [14] is Rat. Description: concentration in plasma after dosing. Particulars: dosed: dichloroacetic acid, 10 mg/kg, oral, Male, Harlan Sprague Dawley.
Series [15] concerns Rat. The series is described as follows: concentration in plasma after dosing. Conditions: 2 min; dosed: dichloroacetic acid; 10 mg/kg; iv; Male; F344.
The test system of series [16] is Rat. Description: concentration in plasma after dosing. Particulars: dosed: dichloroacetic acid, 100 mg/kg, oral, Male, F344.
The subject of series [17] is Rat. Description: concentration in plasma after dosing. Conditions: 20 min; dosed: dichloroacetic acid; 10 mg/kg; oral; Male; Harlan Sprague Dawley.
Series [18] relates to Rat. Description: concentration in plasma after dosing. Conditions: dosed: dichloroacetic acid, 100 mg/kg, oral, Male, F344. This is another data set of the same source.
In the next series the test system is human. Particulars: dosed: tetrachloroethylene, 144 ppm, inhalation, duration: 4 hr, male. Put shortly: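 A PubMed search, classifier screening and manual review identified published in vivo toxicokinetic studies, which together with two structured collections supplied concentration-versus-time and amount-versus-time points. Points were mostly digitised from plot screenshots with WebPlotDigitizer, otherwise copied from tables. Dose, route, subject details and medium were hand-curated from each paper, and sampling and analytical methods are those of the sources, often unreported.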

In series [19] the test system is Rat. Description: concentration in brain after dosing. Conditions: 1848 h; dosed: Perfluorodecanoic acid; 10 mg/kg; oral; Male; Harlan Sprague Dawley.
Series [20] relates to Rat. Description: concentration in plasma after dosing. Conditions: dosed: Perfluorodecanoic acid, 2 mg/kg, iv, Male, F344.
The subject of series [21] is Rat. The series is described as follows: concentration in liver after dosing. Conditions: 3360 h; dosed: Perfluorodecanoic acid; 10 mg/kg; oral; Male; Harlan Sprague Dawley.
Series [22] relates to Rat. The series is described as follows: concentration in kidney after dosing. Conditions: 1848 h; dosed: Perfluorodecanoic acid; 10 mg/kg; oral; Female; Harlan Sprague Dawley.
Series [23] has as its system Rat. Description: concentration in thymus after dosing. Conditions: 6.667 h; dosed: Thiodiglycolic Acid; 20 mg/kg; iv; Female; Harlan Sprague Dawley.
In series [24] the test system is Rat. The series is described as follows: concentration in thymus after dosing. Particulars: 4 h; dosed: Thiodiglycolic Acid; 20 mg/kg; iv; Female; Harlan Sprague Dawley.
Series [25] has as its system Rat. The series is described as follows: concentration in liver after dosing. Conditions: 20 min; dosed: Thiodiglycolic Acid; 20 mg/kg; iv; Female; F344.
The test system of series [26] is Rat. The series is described as follows: concentration in heart after dosing. Particulars: 2 h; dosed: Thiodiglycolic Acid; 20 mg/kg; iv; Female; Harlan Sprague Dawley.
In series [27] the test system is Rat. The series is described as follows: concentration in liver after dosing. Conditions: 3 h; dosed: Thiodiglycolic Acid; 20 mg/kg; iv; Female; Harlan Sprague Dawley.
Series [28] deals with Rat. The series is described as follows: concentration in thymus after dosing. Particulars: 10 min; dosed: Thiodiglycolic Acid; 20 mg/kg; iv; Female; Harlan Sprague Dawley.
Series [29] has as its system Rat. The series is described as follows: concentration in plasma after dosing. Conditions: 22 h; dosed: Primidone; 130 mg/kg; oral; Female; F344.
For series [30], the system named is Rat. Description: concentration in plasma after dosing. Particulars: 1.5 h; dosed: Primidone; 130 mg/kg; oral; Female; F344.
In series [31] the test system is Rat. The series is described as follows: concentration in plasma after dosing. Particulars: 9 h; dosed: Primidone; 130 mg/kg; oral; Female; F344.
Series [32] has as its system Rat. Description: concentration in plasma after dosing. Conditions: 12 h; dosed: Primidone; 30 mg/kg; oral; Female; F344.
The subject of series [33] is Rat. Description: concentration in plasma after dosing. Particulars: dosed: Bis 2-Chloroethoxy Methane, 40 mg/kg, iv, Male, Harlan Sprague Dawley.
In series [34] the test system is Rat. Description: concentration in thymus after dosing. Particulars: 20 min; dosed: Bis 2-Chloroethoxy Methane; 20 mg/kg; iv; Male; F344.
Series [35] has as its system Rat. The series is described as follows: concentration in plasma after dosing. Conditions: 20 min; dosed: Bis 2-Chloroethoxy Methane; 20 mg/kg; iv; Male; F344.
For series [36], the system named is Rat. Description: concentration in plasma after dosing. Particulars: 10 min; dosed: Bis 2-Chloroethoxy Methane; 20 mg/kg; iv; Female; F344.

As for `OCCC(F)(F)C(F)(F)C(F)(F)C(F)(F)C(F)(F)C(F)(F)C(F)(F)C(F)(F)F` [Fluorotelomer alcohol 8+2], the concentration in plasma in the series on Rat [1] (0.5 h) was 274 ng/mL; in the series on Rat [1] (9 h) it was 10.3 ng/mL. Also, the concentration in liver is 7790 ng/g in the series on Rat [2] and 2220 ng/g in the series on Rat [4]. In addition, the concentration in kidney in the series on Rat [3] was found to be 631 ng/g; in the series with Rat [5] it was 985 ng/g. The same compound had a concentration in brain with Rat [6] of 1810 ng/g.

Take `Cc1cccc(Nc2cc(Cl)nc(SCC(=O)O)n2)c1C`: the concentration in plasma in the series with Rat [7] was determined as 4.73 µg/mL.

Turning to `CCCCOC(=O)c1ccccc1C(=O)O` [Mono-n-butyl phthalate], the concentration in plasma in the series with Rat [8] amounted to 32.4 µg/mL; in the series on Rat [9], 16.9 µg/mL; in the series with Rat [10], 2.77 µg/mL; with Rat [11], 0.797 µg/mL; with Rat [12] it was 10.2 µg/mL; with Rat [13], 0.6 µg/mL.

With `O=C(O)C(Cl)Cl` [dichloroacetic acid], the concentration in plasma in the series with Rat [14] (10 min) stood at 0.862 µg/mL; in the series on Rat [14] (50 min), 0.167 µg/mL; in the series on Rat [15], 22.9 µg/mL; with Rat [16] (5 min) it was 20.9 µg/mL; with Rat [16] (2 h), 57.5 µg/mL; with Rat [17] it was 0.291 µg/mL. Besides, the concentration in plasma with Rat [18] (2 min) was determined as 2.97 µg/mL; in the series on Rat [18] (1.25 h), 54.2 µg/mL.

As for `O=C(O)C(Cl)(Cl)Cl` [trichloroacetic acid], the entries for the “amount in urine after dosing” value in the series with human (22 h), in the series on human (46 h) and in the series on human (70 h) were 6.91 mg, 2.33 mg and 2.17 mg, respectively.

Regarding `O=C(O)C(F)(F)C(F)(F)C(F)(F)C(F)(F)C(F)(F)C(F)(F)C(F)(F)C(F)(F)C(F)(F)F` [Perfluorodecanoic acid], the concentration in brain in the series with Rat [19] is 531 ng/g. For the same compound, the concentration in plasma stood at 6240 ng/mL in the series with Rat [20] (6 h) and 2140 ng/mL in the series with Rat [20] (864 h). Also, in the series on Rat [21], the concentration in liver is 13300 ng/g. The concentration in kidney in the series with Rat [22] was determined as 10100 ng/g.

`O=C(O)CSCC(=O)O` [Thiodiglycolic Acid]: the concentration in thymus turned out to be 335 ng/g in the series on Rat [23], 657 ng/g in the series with Rat [24] and 7780 ng/g in the series on Rat [28]. Besides, the concentration in liver turned out to be 174000 ng/g in the series with Rat [25] and 94200 ng/g in the series with Rat [27]. The compound further yielded a concentration in heart in the series on Rat [26] of 1640 ng/g.

With `CCC1(c2ccccc2)C(=O)NC(=O)NC1=O` [Phenobarbital], the concentration in plasma was found to be 2.49 µg/mL in the series on Rat [29], 0.99 µg/mL in the series on Rat [30], 2.44 µg/mL with Rat [31] and 0.93 µg/mL with Rat [32].

On to `ClCCOCOCCCl` [Bis 2-Chloroethoxy Methane], for which the concentration in plasma in the series on Rat [33] (20 min) is 9720 ng/mL; with Rat [33] (6.667 h), 40.1 ng/mL; with Rat [35], 3180 ng/mL; in the series on Rat [36], 9470 ng/mL. The concentration in thymus with Rat [34] was 25400 ng/g.
